Measured values from different studies.
Antigen peptide transporter 1/Antigen peptide transporter 2: Antigen peptide transporter 1/Antigen peptide transporter 2 (Homo sapiens, UniProt Q03518+Q03519)
Slc6a3: Sodium-dependent dopamine transporter (Slc6a3, Rattus norvegicus, UniProt P23977)

`CC[C@H](C)[C@H](NC(=O)[C@H](C)NC(=O)CN)C(=O)N[C@@H](CC(=O)O)C(=O)N[C@@H](CCCCN)C(=O)N1CCC[C@H]1C(=O)N[C@H](C(=O)N[C@@H](CC(C)C)C(=O)N[C@@H](CCCCN)C(=O)O)[C@@H](C)CC` has an IC50 of 8200 nM (Antigen peptide transporter 1/Antigen peptide transporter 2; ligand displacement).
`CC(NC(C)(C)C)C(=O)c1ccccc1` (centres unmarked) has an IC50 of 1310 nM (Slc6a3; transporter uptake, inhibitor, radiometric).
With `COC(=O)C(NC(=O)c1cn(CCCCCO)c2ccccc12)C(C)(C)C` (centres unmarked) the IC50 was 106 nM (Cannabinoid receptor 1 (Cnr1, Rattus norvegicus, UniProt P20272); ligand displacement, radioligand; cell membranes).
`CSCC[C@H](NC(=O)[C@@H]1CCCN1C(=O)[C@H](CCCNC(=N)N)NC(=O)[C@H](CC(C)C)NC(=O)[C@@H]1CCCN1C(=O)[C@@H](NC(=O)[C@H](C)N)C(C)C)C(=O)N[C@H](C(=O)N[C@@H](Cc1ccc(O)cc1)C(=O)N[C@@H](C)C(=O)O)[C@@H](C)O` gave an IC50 of 5000 nM (Antigen peptide transporter 1/Antigen peptide transporter 2; ligand displacement).
With `CNC(C)C(=O)c1cccc(Cl)c1` (centres unmarked) the IC50 was 342 nM (Slc6a3; transporter uptake, inhibitor, radiometric).
With `CC[C@H](C)[C@H](NC(=O)[C@H](CC(C)C)NC(=O)[C@@H](N)CO)C(=O)NCC(=O)N[C@@H](CCCCN)C(=O)N[C@H](C(N)=O)C(C)C` the EC50 was 5800 nM (Proteinase-activated receptor 2 (F2RL1, Homo sapiens, UniProt P55085); calcium signal, agonist).
With `COc1ccc2cccc(C(CO)CNC(=O)CF)c2c1` (centres unmarked) the EC50 was 17.8 nM (Melatonin receptor type 1B (MTNR1B, Homo sapiens, UniProt P49286); cAMP, agonist, TR-FRET).
`O=c1c(O)c(-c2ccc(O)c(O)c2)oc2cc(O)cc(O)c12` gave an IC50 of 4500 nM (CX3C chemokine receptor 1 (CX3CR1, Homo sapiens, UniProt P49238); β-arrestin recruitment, antagonist).
